Laboratory results taken from ChEMBL document CHEMBL1123247, “Nucleoside conjugates. 7. Synthesis and antitumor activity of 1-beta-D-arabinofuranosylcytosine conjugates of ether lipids” (J Med Chem, 1986).

Assays:
L1210 [1] = test: Antitumor activity was determined against the ip implanted L1210 leukemia in mice by range in survival days at 200 mg/kg (treatment of 1qd schedule) dosage; Range is 14-23; assay type: functional, Mus musculus; conditions: route intraperitoneal
Summary of the method: (§1)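 DBA/2J mice, 23-28 g, in groups of 6, were inoculated ip with 1×10^6 L1210 cells on day 0. Dosing was ip starting 24 h later on the stated daily schedules. Conjugates were given as sonicated solutions and reference prodrugs as suspensions in 0.9% NaCl with 0.5% Tween-80. Mice were observed daily until death or 45 days. Median survival T/C was calculated from survivors per NCI protocols.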

L1210 [2] = test: Antitumor activity against the ic implanted L1210 lymphoid leukemia in mice expressed as optimal dose (1 qd treatment schedule) required to produce greatest increase in life span was determined; assay type: functional, Mus musculus
Summary of the method: (§2)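 DBA/2J mice, groups of 6 (26-32 g), got 1 × 10^5 L1210 cells ic on day 0. Dosing was ip starting 24 h later, as a sonicated solution or suspension in 0.9% NaCl with 0.5% Tween-80, over a wide dose range. Mice were followed daily until death. Median survival T/C was taken from survivors per NCI protocols, and ILS = (T/C − 1) × 100. Active range means doses giving ILS ≥25%; optimal dose means greatest ILS.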

L1210 [3] = test: Antitumor activity against the ip implanted L1210 leukemia in mice expressed as optimal dose (1 qd treatment schedule) required to produce greatest increase in life span was determined; assay type: functional, Mus musculus
Summary of the method: (§3)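 DBA/2J mice, groups of 6 (23-28 g), were inoculated ip with 1 × 10^6 L1210 cells on day 0. Dosing was ip from 24 h, in 0.9% NaCl with 0.5% Tween-80 (sonicated solution or suspension). Mice were observed daily until death or day 45. Median survival T/C followed NCI protocols, and ILS = (T/C − 1) × 100. Active range means doses giving ILS ≥25%; optimal dose means greatest ILS.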

L1210 [4] = test: Antitumor activity was determined against the ic implanted L1210 lymphoid leukemia in mice by range in survival days at 300 mg/kg (1 qd treatment schedule) dosage; Range is 14-18; assay type: functional, Mus musculus
L1210 [5] = test: Antitumor activity was determined against the ip implanted L1210 leukemia in mice by change in […] at 200 mg/kg (treatment of 1qd schedule) dosage; assay type: functional, Mus musculus; conditions: route intraperitoneal
Summary of the method: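 DBA/2J mice, 6 per group (wt 23-28 g), inoculated ip with 1×10^6 L1210 cells on day 0. Treatment was given ip in 0.9% NaCl with 0.5% Tween-80, starting 24 h later. Weight change was taken on day 8. Mice were observed daily until death or 45 days. Median survival T/C and %ILS = (T/C − 1) × 100 came from survivors per NCI protocols, and 45-day survivors were counted.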

L1210 [6] = test: Antitumor activity was determined against the ip implanted L1210 leukemia in mice by percent median survival rate (treated/control) at 200 mg/kg (treatment of 1qd schedule) dosage; 19.5/7.0; assay type: functional, Mus musculus; conditions: route intraperitoneal; summary of the method: as §1
L1210 [7] = test: Antitumor activity against ip implanted L1210 leukemia in mice expressed as active dose range (1 qd treatment schedule) required to produce increase in life span by >25% was determined; Range is 100-250; assay type: functional, Mus musculus; summary of the method: as §3
L1210 [8] = test: Antitumor activity was determined against the ip implanted L1210 leukemia in mice by 45-day survivors in mice at 200 mg/kg (treatment of 1qd schedule) dosage; assay type: functional, Mus musculus; conditions: route intraperitoneal
Summary of the method: (§4)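 DBA/2J mice in groups of 6 (wt 23-28 g) were inoculated ip with 1×10^6 L1210 cells on day 0. Dosing was ip from 24 h, in 0.9% NaCl with 0.5% Tween-80 (conjugates sonicated), across a range of doses. Mice were observed daily until death or 45 days. Median T/C was computed from survivors per NCI protocols, and ILS = (T/C − 1)×100.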

L1210 [9] = test: Antitumor activity was determined against the ic implanted L1210 lymphoid leukemia in mice by percent increase in life span at 300 mg/kg (1 qd treatment schedule) dosage; assay type: functional, Mus musculus; summary of the method: as §2
L1210 [10] = test: Antitumor activity was determined against the ip implanted L1210 leukemia in mice by percent increase in life span at 200 mg/kg (treatment of 1qd schedule) dosage; assay type: functional, Mus musculus; conditions: route intraperitoneal; summary of the method: as §4
P388 [11] = test: Antitumor activity was determined against the ip implanted P388 leukemia in mice by percent median survival rate (treated/control) at 200 mg/kg (1 qd treatment schedule) dosage; >45.0/12.0; assay type: functional, Mus musculus; conditions: route intraperitoneal
P388 [12] = test: Antitumor activity was determined against the ip implanted P388 leukemia in mice by 45-day survivors in mice at 200 mg/kg (1 qd treatment schedule) dosage; assay type: functional, Mus musculus; conditions: route intraperitoneal
Summary of the method: (§5)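 DBA/2J mice, 23-33 g, in groups of 6, were inoculated ip with 1×10^6 P388 cells on day 0. Dosing was ip from 24 h on the stated schedules, in 0.9% NaCl with 0.5% Tween-80 (sonicated solution or suspension). Survival was followed daily until death or 45 days. Median T/C was calculated from survivors per NCI protocols, with ILS = (T/C − 1) × 100.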

P388 [13] = test: Antitumor activity against ip implanted P388 leukemia in mice expressed as active dose range (1 qd treatment schedule) required to produce increase in life span by >25% was determined; Range is 200-300; assay type: functional, Mus musculus
Summary of the method: (§6)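 P388 leukemia: 1 × 10^6 cells were given ip on day 0 to DBA/2J mice, groups of 6 (23-33 g). Treatment was ip from 24 h after inoculation, vehicle 0.9% NaCl with 0.5% Tween-80. Mice were observed daily until death or 45 days. Median survival T/C was calculated from survivors per NCI protocols, and ILS = (T/C − 1) × 100. Active range means doses giving ILS ≥25%; optimal dose means greatest ILS.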

P388 [14] = test: Antitumor activity was determined against the ip implanted P388 leukemia in mice by change in […] at 200 mg/kg (1 qd treatment schedule) dosage; assay type: functional, Mus musculus; conditions: route intraperitoneal
Summary of the method: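 P388 leukemia, 1×10^6 cells implanted ip on day 0 into DBA/2J mice, groups of 6 (wt 23-33 g). Dosing ip started 24 h post-inoculation, vehicle 0.9% NaCl containing 0.5% Tween-80. Animals were observed daily until death or 45 days. Outputs were weight change, median survival T/C from survivors per NCI protocols, and %ILS = (T/C − 1) × 100.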

P388 [15] = test: Antitumor activity was determined against the ip implanted P388 leukemia in mice by range in survival days at 200 mg/kg (1 qd treatment schedule) dosage; Range is 24->45; assay type: functional, Mus musculus; conditions: route intraperitoneal
P388 [16] = test: Antitumor activity was determined against the ip implanted P388 leukemia in mice by percent increase in life span at 200 mg/kg (1 qd treatment schedule) dosage; assay type: functional, Mus musculus; conditions: route intraperitoneal; summary of the method: as §5
P388 [17] = test: Antitumor activity against the ip implanted P388 leukemia in mice expressed as optimal dose (1 qd treatment schedule) required to produce greatest increase in life span was determined; assay type: functional, Mus musculus; summary of the method: as §6
L1210 [18] = test: Antitumor activity was determined against the ic implanted L1210 lymphoid leukemia in mice by change in body weight at 300 mg/kg (1 qd treatment schedule) dosage
L1210 [19] = test: Antitumor activity was determined against the ic implanted L1210 lymphoid leukemia in mice by median survival time at 300 mg/kg (1 qd treatment schedule) dosage; 14.5/7.0

`CCCCCCCCCCCCCCCC(=O)Nc1ccn([C@@H]2O[C@H](CO)[C@@H](O)[C@@H]2O)c(=O)n1` was tested, and the Range (L1210 [1]) was 14, the Optimal dose (L1210 [2]) was 300 mg and the Optimal dose (L1210 [3]) was 200 mg/kg/day. It also gave a Range (L1210 [4]) of 14, a Weight change (L1210 [5]) of -0.5 g mouse-1 and a median survival time (L1210 [6]) of 19.5 days. It also gave an Active dose range (L1210 [7]) of 100 mg/kg/day, a Survivors (L1210 [8]) of 0 and an ILS (L1210 [9]) of 107. It also gave an ILS (L1210 [10]) of 179, a T/C (P388 [11]) of over 45% and a Survivors (P388 [12]) of 5. It also gave an Active dose range (P388 [13]) of 200 mg/kg/day, a Weight change (P388 [14]) of 0.75 g mouse-1 and a Range (P388 [15]) of 24. For the same compound, the ILS (P388 [16]) was over 275, the Optimal dose (P388 [17]) was 200 mg and the Weight change (L1210 [18]) was -2.04 g mouse-1. It also gave a median survival time (L1210 [19]) of 14.5 days.
